hK5 inh – kallikrein 5 (human) inhibition. Q9Y337. inhibition, % at 5 µM. recombinant hK5, fluorogenic AMC substrate cleavage. 0.59% of 210,000 active;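 active means inhibition of 40% or more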;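 further: 0% = enzyme controls without compound and 100% = no-enzyme blanks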
FXIIa inh – blocks human coagulation factor XIIa protease activity; AID 800; P00748; purified FXIIa, Boc-QGR-AMC fluorogenic substrate, 2 h; 0.3% of 220,000 active; inhibition, % at 5 µM; in the data active means inhibition above about 40%;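 further: 0% = enzyme with no compound and 100% = blank without enzyme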
Furin inh – blocks human furin protease activity; P09958; inhibition, % at 20 µM or 30 µM; 0.061% of 220,000 active; purified furin, fluorogenic substrate cleavage; AID 463115; in the data active means inhibition above about 25%
FXIa inh 1536 – inhibitors of human coagulation factor XIa; P03951; purified FXIa, Boc-Glu-Ala-Arg-AMC fluorogenic substrate; inhibition, % at 5 µM; 0.14% of 220,000 active;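 active means inhibition of at least 40%; inactive means inhibition below 40%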;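 further: fluorescence of freed AMC excited at 355 nm; 0% = enzyme without compound and 100% = no enzyme blank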
thrombin 1536 – blocks human thrombin protease activity. 0.26% of 220,000 active. P00734. alpha-thrombin, Boc-VPR-AMC fluorogenic substrate cleavage. inhibition, % at 5 µM;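 active means inhibition at or above 40%; inactive means inhibition below 40%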;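 further: 0% = enzyme with no compound and 100% = wells without enzyme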
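Material: human alpha-thrombin enzyme / Medium: pH 7.5 Tris (50 mM) with NaCl 150 mM, Tween 20 0.05% / Compound: single-point dosing at 5 µM, 0.2% DMSO / Incubation: enzyme reaction carried out at room temperature / Detection: AMC fluorescence, 355/460 nm / Read-out basis: percent inhibition scaled between no-compound controls and no-enzyme blanks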
Starred values were filed as active, the others as inactive; . = not tested or not shown. The list is not random: actives were taken first. Their share in the collection is about 1.1%.

SMILES	hK5 inh	FXIIa inh	Furin inh	FXIa inh 1536	thrombin 1536
CCOC(=O)C1CCCN(C(=O)c2cc3nc(-c4cccc(OC)c4)cc(C(F)(F)F)n3n2)C1 (stereo not drawn)	54*	26	11	23	19
COc1cccc(-c2nnc(SCC(=O)NCc3ccc4c(c3)OCO4)n2Cc2ccco2)c1	4	-5	-10	0	-20
CCC(=O)Nc1cc(C(C)C)c(O)cc1C	83*	18	-19	6	18
CSc1nc(-c2ccc(Cl)cc2)nn1C(=O)c1ccccc1	63*	17	-17	23	29
O=C(OCc1cccc([N+](=O)[O-])c1)c1ccc2ccccc2n1	0	6	-11	0	1
CCN=C(NCC)SC1CC(=O)N(c2ccc(F)cc2)C1=O (stereo not drawn)	-4	3	-7	-5	-11
CC(C)NC(=O)NC(=O)COC(=O)Cc1c(F)cccc1Cl	-9	0	-20	-5	-9
O=C(O)c1cccc(N2C(=O)C3C4C=CC(C4=C(c4ccccc4)c4ccccc4)C3C2=O)c1 (stereo not drawn)	1	14	-3	8	.
CCOC(=O)N1CCC(Nc2ncnc3c2cnn3-c2ccc(C)cc2C)CC1	44*	17	-10	15	17
CSCCC(NC(=O)c1ccccc1Br)C(=O)Nc1ccc(C)cc1 (stereo not drawn)	-8	13	-24	4	-5
Clc1ccc(-c2ccccc2)nn1	45*	5	-14	-9	-6
CCOC(=O)N1CCN(C(=O)CSc2nnc(CNC(=O)c3c(F)cccc3Cl)o2)CC1	42*	22	-25	-1	13
CSc1sc(C(=O)Nc2ccc(F)cc2F)c2c1C=CCC2	-3	5	-18	-2	-4
O=C(Nc1sc2c(c1C(=O)NCC1CCCO1)CCCC2)c1cccs1 (stereo not drawn)	54*	19	-15	6	21
CCOC(=O)c1nnc(-c2cccs2)nc1NC(C)C	115*	2	-13	0	4
Cc1ccccc1C(=O)Nc1nncs1	-6	2	-17	-5	-5
O=C(O)CCc1ccc(-c2ccc(Cl)cc2)n1NC(=O)c1ccc(O)cc1	-10	15	-26	-3	2
CCn1c(C)nc2cc(C(=O)NNC(=S)Nc3ccccc3OC)ccc21	-11	6	-17	2	5
O=C(N/N=C/c1cccc(F)c1)c1c(O)c2ccccc2[nH]c1=O	17	-4	-2	-14	45*
Cc1ccc(Cl)cc1NS(=O)(=O)c1c(C)[nH]c(=O)[nH]c1=O	30	0	-22	-3	104*
COc1ccc(CNc2nc(-c3cccnc3)nn2C(=O)C(C)C)cc1	-15	3	-20	-2	99*
COC(=O)CCCCCC(CCC(=O)OC)NC(C)=O (stereo not drawn)	51*	16	-7	6	24
CCN(C(=O)CSc1ncnc2sc(C)c(C)c12)C1CCS(=O)(=O)C1 (stereo not drawn)	2	-1	-25	-6	-8
CC(C)(C)c1ccc(C(=O)c2c[nH]c(C(=O)NCCc3ccccn3)c2)cc1	-5	2	-24	-5	-11
COc1cccc(C(=O)Nc2sc3c(c2C#N)CCN(C(C)=O)C3)c1	42*	26	-8	30	4
SMILES	hK5 inh	FXIIa inh	Furin inh	FXIa inh 1536	thrombin 1536
O=C(CSc1nc(O)c(C2CCCCC2)c(=O)[nH]1)NCC1CCCO1 (stereo not drawn)	2	8	-10	3	3
O=C(Nc1ncc(Cl)cc1Cl)c1c(F)cccc1Cl	3	16	-22	1	1
CC(=O)Nc1ccc(S(=O)(=O)NCC(=O)OCC(=O)N2CCN(c3ccccc3)CC2)cc1	-13	24	-23	18	-4
Cc1nc(C(=O)Nc2ccccc2)sc1C(=O)Nc1ccccc1	0	10	-28	1	1
O=C(COC(=O)c1ccc2ccccc2c1)Nc1ncc(C(F)(F)F)cc1Cl	-16	5	-21	5	-5
CCOC(=O)c1c(N)nn(C(C)=O)c1-c1ccccc1	86*	-1	-17	-7	3
COc1ccc(NC(=O)c2cccnc2N2CCCCC2)cc1	-26	7	-14	8	2
COc1ccc(CNC(=O)C(CCSC)NS(=O)(=O)c2ccccc2F)cc1 (stereo not drawn)	1	7	-28	-1	0
CCCn1c2c(c(O)c(C(=O)Nc3nccs3)c1=O)CCCC2	33	15	-18	-4	101*

Source: PubChem BioAssay
